Experimental data taken from ChEMBL document CHEMBL1123645, “Phenylephrine derivatives as leukotriene D4 antagonists” (J Med Chem, 1987).
One block for each molecule: values may come before it. The source made the active and inactive calls. No cut-off for these calls is given here.

Assays:
[1] = test system: Cavia porcellus; assay: Inhibition of LTD4 (leukotriene) induced bronchospasm in the guinea pig when administered perorally at 25 mg/kg; NA means not active; type: functional, organism-based; parameters: dose 25 mg/kg
How it was run: (§1)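 Guinea pig bronchoconstriction induced by LTD4 or by ovalbumin. Antagonist was dosed orally to awake animals 120 min before the agonist, which is 95 min before anesthetic. […] Single-dose lines give percent inhibition at the stated oral dose.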

[2] = test system: Cavia porcellus; assay: Inhibition of LTD4 (leukotriene) induced bronchospasm in the guinea pig when administered intraduodenally at 25 mg/kg
[3] = test system: Cavia porcellus; assay: Antagonist activity was determined by the ability to inhibit of ovalbumin induced bronchospasm when administered perorally with respect to LY-171883 compound; type: functional; details: po; how it was run: as §1
[4] = test system: Cavia porcellus; assay: Antagonist activity was determined by the ability to inhibit of ovalbumin induced bronchospasm when administered intraduodenally with respect to LY-171883 compound; type: functional; details: intraduodenal
How it was run: (§2)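 Guinea pig bronchoconstriction induced by LTD4 or by ovalbumin. Antagonist was given intraduodenally 10 min before the agonist. […] Single-dose lines give percent inhibition at the stated id dose.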

[5] = test system: Cavia porcellus; assay: Relative inhibitory potency against LTD4 (leukotriene D4) induced bronchospasm when administered perorally with respect to LY-171883 compound; type: functional
[6] = test system: Cavia porcellus; assay: Antagonist activity was determined by the ability to inhibit of LTD4 (leukotriene D4) induced bronchospasm when administered intraduodenally with respect to LY-171883 compound; type: functional; details: intraduodenal; how it was run: as §2
[7] = test system: Cavia porcellus; assay: Relative inhibitory potency against ovalbumin induced bronchospasm when administered intraduodenally with respect to LY-171883 compound; type: functional
[8] = organism: Cavia porcellus; assay: Antagonist activity towards LTD4-induced contraction of isolated guinea pig; type: functional
How it was run: (§3)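 Guinea pig tracheal spirals stretched to near-optimal length and equilibrated 1.5 h, washed every 15 min. Indomethacin (5 μM) was present in all tissues. Cumulative LTD4 dose-response curves were recorded isometrically via force transducers. Paired proximal/distal strips from one animal got solvent control or drug. Values are negative log, mean ± SEM, and were compared by Student's t test.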

[9] = test system: Cavia porcellus; assay: Relative inhibitory potency against LTD4 (leukotriene D4) induced bronchospasm when administered intraduodenally with respect to LY-171883 compound; type: functional
[10] = test system: Cavia porcellus; assay: Relative inhibitory potency against ovalbumin induced bronchospasm when administered perorally with respect to LY-171883 compound; type: functional
[11] = test system: Cavia porcellus; assay: Antagonist activity was determined by the ability to inhibit of LTD4 (leukotriene D4) induced bronchospasm when administered perorally with respect to LY-171883 compound; type: functional; details: po; how it was run: as §1
[12] = organism: Cavia porcellus; assay: relative potency antagonist on LTD4-induced contraction of isolated guinea pig trachea; type: functional; how it was run: as §3
[13] = test system: Cavia porcellus; assay: Inhibition of LTD4 (leukotriene) induced bronchospasm in the guinea pig when administered intraduodenally (50 mg/kg) NA means not active; type: functional, organism-based; how it was run: as §2
[14] = test system: Cavia porcellus; assay: Inhibition of LTD4 (leukotriene) induced bronchospasm in the guinea pig when administered intraduodenally (50 mg/kg)
[15] = test system: Cavia porcellus; assay: Inhibition of LTD4 (leukotriene) induced bronchospasm in the guinea pig when administered perorally (50 mg/kg); NA means not active; type: functional, organism-based; how it was run: as §1
[16] = biological target: Cysteinyl leukotriene receptor (Homo sapiens) (UniProt Q9Y271+Q9NS75); assay: Inhibition of Ovalbumin (OA) induced bronchospasm in the guinea pig when administered intraduodenally (50 mg/kg); type: functional, organism-based; details: Cavia porcellus; target entry is the homologue from another species; how it was run: as §2
[17] = test system: Cavia porcellus; assay: Inhibition of Ovalbumin (OA) induced bronchospasm in the guinea pig when administered intraduodenally at 25 mg/kg; type: functional; details: route intraduodenal; how it was run: as §2
[18] = test system: Cavia porcellus; assay: Inhibition of Ovalbumin (OA) induced bronchospasm in the guinea pig when administered perorally at 25 mg/kg; type: functional; details: route oral; how it was run: as §1
[19] = test system: Cavia porcellus; assay: Inhibition of Ovalbumin (OA) induced bronchospasm in the guinea pig when administered intraduodenally at 25 mg/kg; NA means not active; type: functional, organism-based; parameters: dose 25 mg/kg; how it was run: as §2
[20] = test system: Cavia porcellus; assay: Inhibition of Ovalbumin (OA) induced bronchospasm in the guinea pig when administered perorally (50 mg/kg); type: functional; how it was run: as §1
[21] = test system: Cavia porcellus; assay: Inhibition of LTD4 (leukotriene) induced bronchospasm in the guinea pig when administered perorally (25 mg/kg), A minus(-)number indicates potentiation.; NA means not active; type: functional, organism-based; how it was run: as §1
[22] = test system: Cavia porcellus; assay: Inhibition of LTD4 (leukotriene) induced bronchospasm in the guinea pig when administered perorally (50 mg/kg)
[23] = test system: Cavia porcellus; assay: Inhibition of Ovalbumin (OA) induced bronchospasm in the guinea pig when administered perorally (50 mg/kg); NA means not active,<10%inhibition; type: functional, organism-based; how it was run: as §1
[24] = test system: Cavia porcellus; assay: Antagonist activity was determined by the ability to inhibit of ovalbumin induced bronchospasm when administered per orally; type: functional; details: po; how it was run: as §1
[25] = biological target: Cyclooxygenase (Rattus norvegicus); assay: Ability to inhibit Prostaglandin G/H synthase in rat
[26] = test system: Cavia porcellus; assay: Relative inhibitory potency against ovalbumin induced bronchospasm when administered per orally; type: functional
[27] = test system: Cavia porcellus; assay: Relative inhibitory potency against LTD4 (leukotriene D4) induced bronchospasm when administered intraduodenally; type: functional
[28] = test system: Cavia porcellus; assay: Relative inhibitory potency against ovalbumin induced bronchospasm when administered intraduodenally; type: functional
[29] = test system: Cavia porcellus; assay: Antagonist activity was determined by the ability to inhibit of LTD4 (leukotriene D4) induced bronchospasm when administered per orally; type: functional; details: po; how it was run: as §1
[30] = test system: Cavia porcellus; assay: Antagonist activity was determined by the ability to inhibit of LTD4 (leukotriene D4) induced bronchospasm when administered intraduodenally; type: functional; details: intraduodenal; how it was run: as §2
[31] = organism: Cavia porcellus; assay: relative potency antagonist on LTD4-induced contraction of isolated guinea pig; type: functional; how it was run: as §3
[32] = test system: Cavia porcellus; assay: Antagonist activity was determined by the ability to inhibit of ovalbumin induced bronchospasm when administered intraduodenally; type: functional; details: intraduodenal; how it was run: as §2
[33] = test system: Cavia porcellus; assay: Relative inhibitory potency against LTD4 (leukotriene D4) induced bronchospasm when administered per orally; type: functional
[34] = test system: Cavia porcellus; assay: Inhibition of LTD4 (leukotriene) induced bronchospasm in the guinea pig when administered intraduodenally (50 mg/kg); type: functional; how it was run: as §2

Chain of Cysteinyl leukotriene receptor (Homo sapiens) (Q9NS75 whole entry, looked up): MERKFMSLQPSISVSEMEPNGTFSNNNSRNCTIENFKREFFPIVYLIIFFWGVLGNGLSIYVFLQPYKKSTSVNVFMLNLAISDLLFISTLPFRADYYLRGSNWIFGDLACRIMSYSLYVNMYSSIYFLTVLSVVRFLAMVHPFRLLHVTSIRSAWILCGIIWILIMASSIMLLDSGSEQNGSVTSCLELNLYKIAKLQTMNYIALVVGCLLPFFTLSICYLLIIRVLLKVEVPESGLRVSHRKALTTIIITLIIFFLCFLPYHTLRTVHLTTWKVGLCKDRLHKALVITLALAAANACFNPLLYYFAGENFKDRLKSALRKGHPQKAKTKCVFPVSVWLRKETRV
Chain of Cysteinyl leukotriene receptor (Homo sapiens) (Q9Y271 whole entry, looked up): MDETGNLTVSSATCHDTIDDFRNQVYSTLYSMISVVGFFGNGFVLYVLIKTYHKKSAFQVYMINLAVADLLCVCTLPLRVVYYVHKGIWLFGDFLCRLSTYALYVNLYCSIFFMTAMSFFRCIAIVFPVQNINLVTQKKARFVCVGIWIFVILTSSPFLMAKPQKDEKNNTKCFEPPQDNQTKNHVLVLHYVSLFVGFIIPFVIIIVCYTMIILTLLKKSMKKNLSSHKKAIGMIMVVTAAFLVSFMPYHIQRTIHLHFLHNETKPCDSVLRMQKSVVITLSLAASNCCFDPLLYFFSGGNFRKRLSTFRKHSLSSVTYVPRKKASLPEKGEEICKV

Structure (SMILES): O=C(NCC(O)c1cccc(OCc2ccc3ccccc3n2)c1)c1cccs1 (centres undefined)
inhibition [1]: inactive | inhibition [2]: 82%

Structure (SMILES): CCCc1c(OCCCCc2nnn[nH]2)ccc(C(C)=O)c1O [TOMELUKAST]
ED50 [3]: 38 mg/kg | ED50 [4]: 19 mg/kg | Potency [5]: 1 | ED50 [6]: 6 mg/kg | Potency [7]: 1 | pkb [8]: 6.55 | Potency [9]: 1 | Potency [10]: 1 | ED50 [11]: 32 mg/kg | Potency [12]: 1

Structure (SMILES): CN1CC(c2cccc(OCc3nc4ccccc4s3)c2)OC1=O (centres undefined)
inhibition [13]: inactive

Structure (SMILES): CCC1=NCC(c2cccc(OCc3ccc4ccccc4n3)c2)O1 (centres undefined)
inhibition [19]: inactive | inhibition [14]: 80%

Structure (SMILES): O=C(NCC(O)c1cccc(OCc2ccc3ccccc3n2)c1)c1ccccc1 (centres undefined)
inhibition [2]: 18%

Structure (SMILES): CCOC(=O)CC1=NCC(c2cccc(OCc3ccc4ccccc4n3)c2)O1 (centres undefined)
inhibition [2]: 77%

Structure (SMILES): CN1C[C@H](c2cccc(OCc3ccc4ccccc4n3)c2)OC1=O
inhibition [19]: inactive | inhibition [14]: 99%

Structure (SMILES): CCN(CC)C(=O)N(C)C[C@H](O)c1cccc(OCc2nc3ccccc3n2C)c1
inhibition [22]: 38% | inhibition [14]: 77% | inhibition [23]: inactive | inhibition [16]: 84%

Structure (SMILES): CN1C[C@@H](c2cccc(OCc3ccc4ccccc4n3)c2)OC1=O
ED50 [24]: 95 mg/kg | IC50 [25]: > 100 µM | Potency [26]: 2.5 | Inhibition [20]: 56% | Potency [27]: 2 | inhibition [22]: 56% | Potency [28]: 2.2 | pkb [8]: 6.09 | inhibition [14]: 91% | ED50 [29]: 36 mg/kg | ED50 [30]: 12 mg/kg | Potency [31]: 3 | ED50 [32]: 42 mg/kg | inhibition [16]: 56% | Potency [33]: 1.1

Structure (SMILES): CNC(=O)N(C)CC(O)c1cccc(OCc2ccc3ccccc3n2)c1 (centres undefined)
pInhibition [34]: 92% | inhibition in vivo at 25 mg/kg [17]: 95%

Structure (SMILES): c1ccc(C2=NCC(c3cccc(OCc4ccc5ccccc5n4)c3)O2)nc1 (centres undefined)
inhibition in vivo at 25 mg/kg [17]: 87% | inhibition [14]: 92%

Structure (SMILES): c1ccc(C2=NCC(c3cccc(OCc4ccc5ccccc5n4)c3)O2)cc1 (centres undefined)
inhibition [2]: 11%

Structure (SMILES): CCC(=O)N(C)C[C@H](O)c1cccc(OCc2nc3ccccc3n2C)c1
inhibition [22]: 13% | inhibition [14]: 51% | inhibition [16]: 66%

Continued, in another order:

inhibition [14]: 54% | inhibition [16]: 80%
Structure (SMILES): CCNC(=O)O[C@@H](CN(C)C(=O)N(CC)CC)c1cccc(OCc2ccc3ccccc3n2)c1
inhibition [15]: inactive

inhibition [14]: 34%
Structure (SMILES): CCN(CC)C(=O)N(CC)C[C@H](O)c1cccc(OCc2ccc3ccccc3n2)c1

inhibition [2]: 25%
Structure (SMILES): CCOC(=O)CC(=O)NCC(O)c1cccc(OCc2ccc3ccccc3n2)c1 (centres undefined)

inhibition [2]: 83%
Structure (SMILES): O=S(=O)(NCC(O)c1cccc(OCc2ccc3ccccc3n2)c1)C(F)(F)F (centres undefined)
inhibition in vivo at 25 mg/kg [17]: 29% | inhibition in vivo at 25 mg/kg [18]: -53%

inhibition [14]: 82%
Structure (SMILES): CCNC(=O)N(C)CC(O)c1cccc(OCc2ccc3ccccc3n2)c1 (centres undefined)
Inhibition [20]: 46% | inhibition [21]: inactive

inhibition [2]: 36%
Structure (SMILES): CCOC(=O)NCC(O)c1cccc(OCc2ccc3ccccc3n2)c1 (centres undefined)

inhibition [14]: 31%
Structure (SMILES): CN(C[C@H](O)c1cccc(OCc2ccc3ccccc3n2)c1)C(=O)c1ccncc1
